The values that follow come from ChEMBL document CHEMBL1139506, “Effect on K(ATP) channel activation properties and tissue selectivity of the nature of the substituent in the 7- and the 3-position of 4H-1,2,4-benzothiadiazine 1,1-dioxides” (J Med Chem, 2005).

The species entered for data set [1] is Rattus norvegicus. As to the kind of experiment: Effect on insulin secretion from rat pancreatic islets at 50 uM concentration (n=13). The class given is functional. In short, it runs like this: (§1)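 Islets isolated by collagenase from fed Wistar rats (180-220 g); groups of 10 preincubated 30 min, 37 °C, in bicarbonate salt medium with 2.8 mM glucose, 0.5% dialyzed albumin, O2/CO2 95:5. Then incubated 90 min, 37 °C, with 16.7 mM glucose plus drug. Insulin measured by radioimmunoassay against rat insulin standard; expressed as % of drug-free 16.7 mM glucose control; mean ± SEM (n).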

The species named for data set [2] is Rattus norvegicus. Briefly: Concentration required for relaxation of the 30 mM KCl-induced contraction of rat aortic rings (n=4). The format is functional. The note with it: Aorta, read-out: ED50 (the source's name). Put shortly:
(§2)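 Endothelium-denuded transverse aortic rings (3-4 mm) from fed Wistar rats (180-200 g); isometric tension by force transducer. After 60 min equilibration, contracted with 30 mM KCl; at stable tension, drug added cumulatively until maximal relaxation or up to 0.3 mM. Relaxation expressed as % of KCl contraction; ED50 (50% inhibition of KCl plateau) from dose curves; mean ± SEM (n).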

The species entered for data set [3] is Rattus norvegicus. As to the kind of experiment: Concentration required for relaxation of the 30 mM KCl-induced contraction of rat aortic rings; Precipitate. The following applies: Aorta. The class given is functional. In short, it runs like this: as §2
The species entered for data set [4] is Rattus norvegicus. Briefly: Effect on insulin secretion from rat pancreatic islets at 10 uM concentration (n=14). The class given is functional. Put shortly:
as §1

Data set [5] is filed under the species Rattus norvegicus. As to the kind of experiment: Effect on insulin secretion from rat pancreatic islets at 1 uM concentration (n=16). The format is functional. In short, it runs like this:
as §1

Data set [6] is filed under the species Rattus norvegicus. Briefly: Effect on insulin secretion from rat pancreatic islets at 10 uM concentration (n=16). The format is functional. Put shortly:
as §1

Data set [7] is filed under the species Rattus norvegicus. Briefly: Effect on insulin secretion from rat pancreatic islets at 10 uM concentration (n=22). The format is functional. Put shortly: as §1
The species named for data set [8] is Rattus norvegicus. As to the kind of experiment: Effect on insulin secretion from rat pancreatic islets at 50 uM concentration (n=15). The class given is functional. Put shortly:
as §1

For data set [9], the species on record is Rattus norvegicus. As to the kind of experiment: ED50/IC50 ratio was determined. The class given is functional.
Data set [10] is filed under the species Rattus norvegicus. Briefly: Concentration required for 50% inhibition of insulin release in rat pancreatic B-cells. The class given is functional, cell-based.
The species entered for data set [11] is Rattus norvegicus. Briefly: Effect on insulin secretion from rat pancreatic islets at 1 uM concentration (n=15). The class given is functional. Put shortly: as §1
The nature of data set [12]: Ionization constant was determined. The format is physicochemical. In short, it runs like this: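 Ionization constant found by UV spectroscopy in aqueous buffers spanning pH 5 to 12; pKa calculated with the Debye-Hückel equation at the absorbance maximum of the basic form.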
For data set [13], the species on record is Rattus norvegicus. Briefly: Effect on insulin secretion from rat pancreatic islets at 10 uM concentration (n=23). The format is functional. In short, it runs like this:
as §1

Data set [14] is filed under the species Rattus norvegicus. As to the kind of experiment: Effect on insulin secretion from rat pancreatic islets at 50 uM concentration (n=16). The format is functional. Put shortly:
as §1

Data set [15] is filed under the species Rattus norvegicus. Briefly: Effect on insulin secretion from rat pancreatic islets at 50 uM concentration (n=12). The class given is functional. Put shortly: as §1
For data set [16], the species on record is Rattus norvegicus. As to the kind of experiment: Effect on insulin secretion from rat pancreatic islets at 10 uM concentration (n=15). The class given is functional. In short, it runs like this:
as §1

For data set [17], the species on record is Rattus norvegicus. Briefly: Effect on insulin secretion from rat pancreatic islets at 10 uM concentration (n=24). The format is functional. In short, it runs like this: as §1

In turn, `O=[N+]([O-])c1ccc2c(c1)S(=O)(=O)NC(NC1CCC1)=N2` gave a Residual insulin release in the data set listed under Rattus norvegicus [1] of 59.6%. Further, in the data set filed under Rattus norvegicus [2], the EC50 was 13.8 µM.

On to `O=S1(=O)N=C(NC2CCC2)Nc2ccccc21`, for which the ED50 entry in the data set filed under Rattus norvegicus [3] is on record as “Insoluble”. Besides, the Residual insulin release in the data set filed under Rattus norvegicus [4] was found to be 29.8%; in the data set filed under Rattus norvegicus [5], 79.9%.

For the compound `CCC(C)NC1=NS(=O)(=O)c2ccccc2N1` (stereo not given), the Residual insulin release came out at 42.7% in the data set filed under Rattus norvegicus [6] and 90.4% in the data set listed under Rattus norvegicus [5]. Also, the ED50 entry in the data set filed under Rattus norvegicus [3] is “Precipitate”.

Turning to `CCC(C)NC1=NS(=O)(=O)c2cc(C(F)(F)F)ccc2N1` (stereo not given), the Residual insulin release in the data set filed under Rattus norvegicus [7] turned out to be 76.1%; in the data set filed under Rattus norvegicus [8], 28.6%. In the data set filed under Rattus norvegicus [2], the EC50 came out at 8.9 µM.

On to `CC(C)NC1=NS(=O)(=O)c2ccccc2N1`, for which the Residual insulin release in the data set listed under Rattus norvegicus [6] is 34.9%; in the data set listed under Rattus norvegicus [11] it was 73.7%. For the same compound, the Ratio in the data set listed under Rattus norvegicus [9] is on record as above 79. Moreover, half-maximal inhibition in the data set filed under Rattus norvegicus [10] (IC50) was put at 3.8 µM. In addition, the pKa in data set [12] came to 9.98. The EC50 in the data set filed under Rattus norvegicus [2] was above 300 µM.

Turning to `CCC(C)NC1=NS(=O)(=O)c2cc(C(=O)O)ccc2N1` (stereo not given), the Residual insulin release in the data set listed under Rattus norvegicus [13] stood at 93%; in the data set listed under Rattus norvegicus [14], 91.2%. In addition, in the data set filed under Rattus norvegicus [2], the EC50 was above 300 µM.

Regarding `CCCNC1=NS(=O)(=O)c2cc(OC)ccc2N1`, the Ratio in the data set filed under Rattus norvegicus [9] is given as above 34. In the data set listed under Rattus norvegicus [10], the IC50 was determined as 8.9 µM. The Residual insulin release in the data set filed under Rattus norvegicus [4] turned out to be 47.4%; in the data set listed under Rattus norvegicus [5], 101.7%; in the data set filed under Rattus norvegicus [15] it was 6.3%. In addition, the EC50 in the data set listed under Rattus norvegicus [2] was above 300 µM.

`CCNC1=NS(=O)(=O)c2cc(S(C)(=O)=O)ccc2N1`: the Residual insulin release in the data set listed under Rattus norvegicus [6] was found to be 91.6%. For the same compound, in the data set filed under Rattus norvegicus [2], the EC50 is above 300 µM.

As to `CCCCCc1ccc2c(c1)S(=O)(=O)NC(NC1CCC1)=N2`, the EC50 in the data set listed under Rattus norvegicus [2] is above 30 µM. In the data set filed under Rattus norvegicus [16], this compound registered a Residual insulin release of 95.3%.

For the compound `CC(=O)Nc1ccc2c(c1)S(=O)(=O)N=C(NC(C)C)N2`, the Residual insulin release in the data set filed under Rattus norvegicus [14] is given as 89.3%. The pKa in data set [12] worked out at 9.8. In addition, the EC50 in the data set filed under Rattus norvegicus [2] is above 300 µM.

Turning to `CCCNC1=NS(=O)(=O)c2cc(C(=O)O)ccc2N1`, in the data set listed under Rattus norvegicus [2], the EC50 is above 300 µM. Further, the Residual insulin release was determined as 95.3% in the data set listed under Rattus norvegicus [8] and 97.6% in the data set listed under Rattus norvegicus [16].

As for `CC(C)NC1=NS(=O)(=O)c2cc(S(C)(=O)=O)ccc2N1`, in the data set filed under Rattus norvegicus [2], the EC50 amounted to 127 µM. In the data set filed under Rattus norvegicus [16], this compound had a Residual insulin release of 90.5%.

For `CCOc1ccc2c(c1)S(=O)(=O)NC(NC(C)C)=N2`, in the data set listed under Rattus norvegicus [4], the Residual insulin release is 65.9%. In the data set listed under Rattus norvegicus [2], the EC50 came to 233 µM.

`CC(C)NC1=NS(=O)(=O)c2cc(C(=O)O)ccc2N1`: the Residual insulin release in the data set listed under Rattus norvegicus [13] amounted to 96.6%; in the data set filed under Rattus norvegicus [14] it was 98.6%. Moreover, the EC50 in the data set listed under Rattus norvegicus [2] was above 300 µM.

On to `CC(C)C(C)NC1=NS(=O)(=O)c2cc([N+](=O)[O-])ccc2N1` (stereo not given), for which the Residual insulin release in the data set filed under Rattus norvegicus [14] turned out to be 90.4%. The EC50 in the data set listed under Rattus norvegicus [2] is 2.8 µM.

Take `CC(C)NC1=NS(=O)(=O)c2cc(N)ccc2N1`: in data set [12], the pKa is 10.5. In addition, the EC50 in the data set listed under Rattus norvegicus [2] was above 300 µM. Moreover, in the data set listed under Rattus norvegicus [8], the Residual insulin release is 85.8%.

Compound `CCNC1=NS(=O)(=O)c2cc(OCC)ccc2N1` had a Residual insulin release in the data set listed under Rattus norvegicus [17] of 75%. The EC50 in the data set filed under Rattus norvegicus [2] turned out to be 162 µM.

`CCC(C)NC1=NS(=O)(=O)c2cc(S(C)(=O)=O)ccc2N1` (stereo not given) displayed a Residual insulin release in the data set filed under Rattus norvegicus [6] of 97.2%. In addition, the EC50 in the data set filed under Rattus norvegicus [2] worked out at 126 µM.

Regarding `CCCCCc1ccc2c(c1)S(=O)(=O)NC(NCC)=N2`, in the data set listed under Rattus norvegicus [6], the Residual insulin release turned out to be 104%. The EC50 in the data set listed under Rattus norvegicus [2] turned out to be 6.6 µM.

On to `CC(C)NC1=NS(=O)(=O)c2cc(C(N)=O)ccc2N1`, for which the Residual insulin release in the data set filed under Rattus norvegicus [13] stood at 76.6%. Besides, in the data set listed under Rattus norvegicus [2], the EC50 came to 175 µM.

In the data set listed under Rattus norvegicus [6], `CCCCCc1ccc2c(c1)S(=O)(=O)NC(NC(C)C)=N2` registered a Residual insulin release of 106%. Also, in the data set filed under Rattus norvegicus [2], the EC50 came out at 20.1 µM.

The compound `CCOc1ccc2c(c1)S(=O)(=O)NC(NC1CCC1)=N2` showed a Residual insulin release in the data set listed under Rattus norvegicus [6] of 84.9%. Besides, the EC50 in the data set filed under Rattus norvegicus [2] is above 300 µM.

In general, IC50 refers to the concentration that inhibits the measured activity by half. A higher IC50 goes with a need for much substance. Usually pKa stands for the pH at which an ionisable group is half protonated.
